Screening data as filed in PubChem BioAssay.
Many of the other results were omitted from the sample, so hits are more common in it than they were.
UCH37 DUB inh: inhibitors of human UCH37 deubiquitinase, primary screen, biochemical, Ub-AMC cleavage, fluorescence; inhibition, % (test concentration not listed); actives 0.33% (n = 330,000); AID 588478, 2011; purified proteasome/UCH37;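 active = mean inhibition over replicate wells above about 20%, limit read from the data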
Target sequence (Q9Y5K5 whole entry, looked up): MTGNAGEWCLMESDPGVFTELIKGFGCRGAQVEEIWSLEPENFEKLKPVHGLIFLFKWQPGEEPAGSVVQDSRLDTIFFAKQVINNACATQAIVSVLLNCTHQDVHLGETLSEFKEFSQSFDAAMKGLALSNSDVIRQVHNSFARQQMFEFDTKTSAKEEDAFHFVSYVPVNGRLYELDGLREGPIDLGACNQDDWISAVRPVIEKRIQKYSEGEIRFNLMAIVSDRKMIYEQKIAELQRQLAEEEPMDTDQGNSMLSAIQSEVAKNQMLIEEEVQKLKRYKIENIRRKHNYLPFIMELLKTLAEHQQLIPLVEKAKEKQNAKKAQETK
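Signal – fluorescence, ex 355 nm, em 460 nm · System – Proteasome-bound UCH37 · Input – 0.15 nM proteasome as dispensed · Timing – 30 min preincubation with enzyme, 25 min cleavage at room temperature · Read-out basis – percent inhibition of cleavage signal versus uninhibited and no-proteasome wells · Medium – Tris-HCl pH 7.4 with ATP-MgCl2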
CTSL1 counter: Fasciola hepatica cathepsin L1 inhibitors, primary screen, counter-screen for PFM18AAP inhibitor project, biochemical, QFRET, fluorogenic peptide substrate | actives 0.49% (n = 300,000) | recombinant F. hepatica cathepsin L1, Z-Leu-Arg-MCA fluorescence | inhibition, % at 5.96 µM;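 active = inhibition above the mean of all tested compounds plus 3 SD, set per screening campaign, cut at about 17% in these data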
UPR CHOP act: activators of apoptotic CHOP UPR arm, primary screen, cell-based, CHO-CHOP luciferase reporter, luminescence, uHTS | UPR activation; percent of tunicamycin response over DMSO baseline | activation, % at 10 µM | actives 0.34% (n = 330,000) | AID 449763, 2010;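 active = at 10 µM dose, activation of 40% or more, normalized to positive control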
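System: CHO CHOP reporter cells. Amount: 500 cells per well. Buffer or medium: F12 medium, 10% FBS. Compound dosing: one dose, 10 µM in 0.5% DMSO. Incubation: 6 h compound exposure at 37 °C after overnight seeding. Technique: Steady-Glo luciferase luminescence. Benchmarks: tunicamycin and DMSO controls.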
XBP1 UPR activ: activators of adaptive XBP1 UPR arm, primary screen, cell-based, CHO-XBP1 luciferase reporter, luminescence, uHTS | activation, % at 20 µM | AID 463104, 2010 | IRE1-XBP1 UPR activation; percent of tunicamycin response, DMSO as zero | actives 0.33% (n = 330,000);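 active = versus positive control, 20 µM dose yields 30% or more activation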
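Signal: luciferase luminescence; Assay system: CHO-XBP1 luciferase reporter cells; Amount: one thousand reporter cells per well; Dosing: 20 µM single concentration, DMSO 1%; Benchmarks: high control tunicamycin 10 µg/mL final, low control DMSO vehicle only; Schedule: 6 h compound exposure at 37 °C, 5% CO2; Evaluation: percent activation relative to tunicamycin reference.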
CHOP inhibitor: inhibitors of CHOP promoter induction, primary screen, cell-based, unfolded protein response, luciferase reporter; actives 3.8% (n = 220,000); inhibition, % at 10 µM; AID 2732, 2010; CHO-K1 CHOP-promoter luciferase, tunicamycin-induced, 15-18 h;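 active = compounds that reduced the stress-induced luciferase reporter signal by more than about 70% of percent inhibition, limit read from the data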
CHOP inh conf: retest of CHOP induction inhibitors, confirmation, cell-based | shares compounds with CHOP inhibitor | CHO-CHOP promoter luciferase reporter, tunicamycin-induced, luminescence | inhibition, % at 10 µM | actives 45% (n = 2,100) | AID 504437, 2011;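 active = mean of three repeat readings of reporter signal inhibition above a set limit, cut at about 70% in these data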
Hits are given with their value; - = inactive; . = not tested or not shown.

SMILES | UCH37 DUB inh | CTSL1 counter | UPR CHOP act | XBP1 UPR activ | CHOP inhibitor | CHOP inh conf
CNC(=O)NC(=O)CSc1cccc(C(F)(F)F)c1 | - | - | - | - | - | .
ClC(Cl)(c1nnnn1-c1ccccc1)c1nnnn1-c1ccccc1 | - | - | . | . | 108 | -
CN1C(=O)CSC1=NCC12CC3CC(CC(C3)C1)C2 | - | - | - | - | 105 | -
CCOC(=O)c1c(N=CC2=C(O)CC(C)(C)CC2=O)sc2c1CCCC2 | - | . | . | . | . | .
O=C(NC1CCCC1)C(c1ccc(F)cc1)N(Cc1ccc(F)cc1)C(=O)c1ccn[nH]1 (stereo unspecified) | - | - | - | - | - | .
CCOC(=O)c1cc(-c2cccs2)nc2c1c(C)nn2-c1ccccn1 | - | - | - | - | 99 | 100
CCOC(=O)N1CCC(NC(=O)c2cnn3c2NC(c2ccco2)CC3C(F)(F)F)CC1 (stereo unspecified) | - | - | - | - | - | .
O=C(Nc1nc(-c2ccccc2)cs1)c1ccc2c(c1)S(=O)(=O)c1ccccc1C2=O | - | - | - | - | - | .
O=S(=O)(O)c1cc(O)ccc1O | - | - | - | - | . | .
CCc1nc(NCC(C)C)c(C#N)c2c1COC(C)(C)C2 | - | - | - | - | 108 | 71
CCCn1c(SCCc2ccccc2)nc2c1c(=O)[nH]c(=O)n2C | - | - | - | - | - | .
Cc1ccc(C=NNC(=O)c2nnn(-c3nonc3N)c2C(C)C)s1 | - | . | . | . | . | .
CCCC(=NNC(=O)c1ccc(CSc2nncn2C)cc1)c1ccccc1 | - | . | . | . | . | .
Cc1ccc(C(C(=O)NC2CCCCC2)N(C(=O)Cc2c[nH]c3ccccc23)c2ccccc2C)o1 (stereo unspecified) | - | - | - | - | 100.0 | 86.1
CCc1ccc(S(=O)(=O)/N=C2/C=C(Sc3ncn[nH]3)C(=O)c3ccccc32)cc1 | . | 100.3 | . | . | 108.1 | -
CNC(=O)COC(=O)c1ccccc1C(=O)c1ccc(Cl)c([N+](=O)[O-])c1 | - | . | . | . | 97 | -
O=C(Cn1cnc2sc(-c3ccccc3)cc2c1=O)NCc1ccccc1 | - | - | - | - | - | .
O=C(NN=Cc1ccc(O)c([N+](=O)[O-])c1)C(O)(c1ccccc1)c1ccccc1 | - | . | . | . | . | .
Cc1cc(C)n(-c2nncn2N=Cc2ccccc2F)n1 | - | . | . | . | . | .
O=C(Cc1c(F)cccc1Cl)NN=Cc1cccnc1 | - | . | . | . | . | .
CC(=NNC(=O)c1ccc(Br)o1)C(C)C | - | . | . | . | . | .
O=C(C1=C(c2ccccc2)C(=O)c2ccccc2C1=O)c1ccccc1 | - | . | . | . | 104 | 112
O=C(NC(=S)Nc1ccc2oc(-c3cccnc3)nc2c1)c1cccc(Cl)c1 | - | - | - | - | 98.7 | -
CCOC(=O)c1ccc2ncc(C(=O)OCC)c(NCCN3CCOCC3)c2c1 | - | - | - | - | . | .
O=[N+]([O-])c1ccc(S(=O)(=O)Nc2ccncc2)cc1 | - | - | - | - | . | .
SMILES | UCH37 DUB inh | CTSL1 counter | UPR CHOP act | XBP1 UPR activ | CHOP inhibitor | CHOP inh conf
Cc1ccc(/C=N/NC(=O)CCCOc2ccc(Cl)cc2Cl)cc1 | . | - | - | - | 100 | 106
CN(N=Cc1ccccc1O)C(=S)c1ccccc1 | - | . | . | . | . | .
COc1cc(OC)c(/C=N/NC(=O)c2ccc(NC(C)=O)cc2)cc1Br | . | . | - | - | 104.0 | -
S=C(NN=Cc1ccc2ncccc2c1)Nc1ccccc1 | - | . | . | . | . | .
NS(=O)(=O)c1ccc(NCc2ccccc2OCc2ccccc2F)cc1 | - | - | - | - | - | .
CC(NCc1cccc(OCc2ccccc2)c1)C(O)c1ccccc1 (stereo unspecified) | - | - | - | - | - | .
O=S(=O)(NCC(Nc1ccccc1)c1ccccc1)c1ccc(Cl)cc1 (stereo unspecified) | - | - | - | - | 102 | -
CC(CC(=O)Nc1cccc(Cl)c1Cl)=NNC(=O)C(=O)N1CCCC1 | - | . | . | . | . | .
CC(=O)C1=C(C)NC(SCC(=O)c2ccc(-c3ccccc3)cc2)=C(C#N)C1c1cccnc1 (stereo unspecified) | . | - | - | - | 97 | -
NC(=NOC(=O)c1ccc([N+](=O)[O-])cc1)c1cccnc1 | - | . | . | . | . | .
CC(=NNS(=O)(=O)c1ccc(Cl)cc1)c1cccc(NC(=O)c2ccncc2)c1 | - | . | . | . | . | .
C=CCn1c(CCNC(=O)c2ccc(Cl)c(Cl)c2)nnc1SCCOc1ccc(OC)cc1 | - | - | - | - | 97.3 | 81.0
CC(NCc1ccc(OCc2ccc(Cl)cc2)cc1)C(O)c1ccccc1 (stereo unspecified) | - | - | - | - | 104.9 | -
CC(=NNc1ccc(Cl)c(C(=O)O)c1)c1cccc([N+](=O)[O-])c1 | - | . | . | . | . | .
c1ccc(Nc2nc(-c3ccncc3)nc3ccccc23)cc1 | - | - | - | - | - | .
Cc1ccccc1N1C(=O)CC(Sc2nnc(-c3ccccc3)o2)C1=O (stereo unspecified) | - | - | - | - | 108.3 | -
Cc1ccc(Nc2nc(Cl)c(C=O)s2)cc1Cl | - | - | - | - | 96.1 | -
O=c1[nH]c(=O)n(C2CCCCCC2)c(O)c1C=NCc1ccc(F)cc1 | - | - | - | - | 106.8 | -
CC(=O)C1=C(S(=O)(=O)c2ccc(C)cc2)CS(=O)(=O)C1 | - | . | - | - | 98.1 | 71.3
NC(=O)COc1ccc(C=NNS(=O)(=O)c2ccccc2)cc1 | - | . | . | . | . | .
COc1ccc(Br)cc1C=NNC(=O)c1cccc(S(=O)(=O)N2CCOCC2)c1 | - | . | . | . | . | .
Cc1cc(C)c2c(c1)/C(=C/C(=O)c1ccc(Br)s1)C(=O)N2 | - | - | - | - | 109.8 | -
O=C(COc1cccc(Br)c1)NN=C1c2ccccc2-c2ccccc21 | - | - | - | - | - | .
CCCc1cc(=O)[nH]c(SCCOc2ccc(Cl)cc2)n1 | - | - | - | - | 101 | -
O=C(NN=Cc1ccc(N2CCCCC2)o1)c1ccccc1[N+](=O)[O-] | - | . | . | . | . | .
O=C(Nc1ccc(N2CCOCC2)c(C(=O)O)c1)c1ccco1 | . | . | . | . | - | .
CC(CC(=O)N1CCN(C=O)CC1)=NNC(=O)c1cc2ccccc2cc1O | - | . | . | . | . | .
CC(=O)OCC(=O)Nc1ccc([N+](=O)[O-])cc1Cl | - | - | - | - | - | .
CC1(c2ccccc2)CC(C)(C)N2C(=O)/C(=C3\SC(=S)NC3=O)c3cccc1c32 (stereo unspecified) | - | - | . | . | 97 | 82
